Experiments:
Assay type in all cases: functional, cell-based
PC-3 = assay: Cytotoxicity against human PC3 cells assessed as growth inhibition after 72 hrs by MTT assay; conditions: PC-3, 72 h
Procedure, shortened: (§1)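 Exponentially growing cells were seeded at 5×10^3 per well and held 24 h at 37 °C. Medium was then replaced with fresh medium containing a range of concentrations, and cells were exposed for 72 h. MTT (5 mg/mL) was added for 4 h at 37 °C, formazan was dissolved in DMSO and A570 was read. Triplicate wells per concentration, three experiments. IC50 was taken from dose–response curves of inhibition ratio.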

[1] = Cytotoxicity against human EC109 cells assessed as growth inhibition after 72 hrs by MTT assay; conditions: ECa-109, 72 h; procedure, shortened: as §1
MGC-803 = assay: Cytotoxicity against human MGC803 cells assessed as growth inhibition after 72 hrs by MTT assay; conditions: MGC-803, 72 h; procedure, shortened: as §1
MCF7 = assay: Cytotoxicity against human MCF7 cells assessed as growth inhibition after 72 hrs by MTT assay; conditions: MCF7, 72 h; procedure, shortened: as §1

COc1cc(Cn2cc(CSC(=S)N3CCNCC3)nn2)cc(OC)c1OC
IC50 (PC-3): > 128 µM | IC50 [1]: > 128 µM

CC(C)(C)OC(=O)N1CCN(C(=S)SCc2cn(-c3cccc(C(F)(F)F)c3)nn2)CC1
IC50 (MGC-803): 66.8 µM | IC50 (MCF7): 80.4 µM | IC50 (PC-3): > 128 µM | IC50 [1]: 69.3 µM

S=C(SCc1cn(Cc2ccc(Cl)cc2)nn1)N1CCNCC1
IC50 (PC-3): > 128 µM | IC50 [1]: > 128 µM

Cc1ccc(Cn2cc(CSC(=S)N3CCNCC3)nn2)cc1
IC50 (MGC-803): 64.3 µM | IC50 (MCF7): 53.2 µM | IC50 (PC-3): 19.8 µM | IC50 [1]: > 128 µM

S=C(SCc1cn(Cc2ccccc2Cl)nn1)N1CCNCC1
IC50 (MGC-803): 45.2 µM | IC50 (MCF7): 38.9 µM | IC50 [1]: > 128 µM

CC(C)(C)OC(=O)N1CCN(C(=S)SCc2cn(Cc3cc(=O)oc4cc(O)ccc34)nn2)CC1
IC50 (MGC-803): 4.96 µM | IC50 (MCF7): 10.4 µM | IC50 (PC-3): 36.8 µM | IC50 [1]: > 128 µM

O=c1[nH]cc(F)c(=O)[nH]1 [FLUOROURACIL]
IC50 (MGC-803): 7.01 µM | IC50 (PC-3): 27.1 µM | IC50 [1]: 3.34 µM

COc1ccc(Cn2cc(CSC(=S)N3CCNCC3)nn2)cc1
IC50 (PC-3): > 128 µM | IC50 [1]: > 128 µM

CC(C)(C)OC(=O)N1CCN(C(=S)SCc2cn(Cc3ccc(Cl)c(Cl)c3)nn2)CC1
IC50 (MGC-803): 33.7 µM | IC50 (MCF7): 19.1 µM | IC50 (PC-3): > 128 µM | IC50 [1]: > 128 µM

Fc1ccccc1Cn1cc(CSC(=S)N2CCNCC2)nn1
IC50 (MGC-803): 19.4 µM | IC50 (MCF7): 33.2 µM | IC50 (PC-3): 56.2 µM | IC50 [1]: > 128 µM

O=C(OCc1ccccc1)N1CCN(C(=S)SCc2cn(Cc3ccccc3Cl)nn2)CC1
IC50 (MGC-803): 15.5 µM | IC50 (MCF7): 21.4 µM | IC50 (PC-3): > 128 µM | IC50 [1]: 56.8 µM

COc1ccc(Cn2cc(CSC(=S)N3CCN(C(=O)OC(C)(C)C)CC3)nn2)cc1
IC50 (MGC-803): 22.8 µM | IC50 (MCF7): 4.96 µM | IC50 (PC-3): > 128 µM | IC50 [1]: 36.8 µM

COc1cc(Cn2cc(CSC(=S)N3CCN(C(=O)OC(C)(C)C)CC3)nn2)cc(OC)c1OC
IC50 (MGC-803): 27.3 µM | IC50 (MCF7): 22.7 µM | IC50 (PC-3): > 128 µM | IC50 [1]: 44.4 µM

Cc1ccc(Cn2cc(CSC(=S)N3CCN(C(=O)OCc4ccccc4)CC3)nn2)cc1
IC50 (MGC-803): 9.37 µM | IC50 (MCF7): 37.8 µM | IC50 (PC-3): > 128 µM | IC50 [1]: 32.6 µM

COc1cc(Cn2cc(CSC(=S)N3CCN(C(=O)OCc4ccccc4)CC3)nn2)cc(OC)c1OC
IC50 (MGC-803): 10.9 µM | IC50 (MCF7): > 128 µM | IC50 (PC-3): > 128 µM | IC50 [1]: > 128 µM

S=C(SCc1cn(Cc2ccc(Cl)c(Cl)c2)nn1)N1CCNCC1
IC50 [1]: > 128 µM

CC(C)(C)OC(=O)N1CCN(C(=S)SCc2cn(-c3ccccc3F)nn2)CC1
IC50 (MGC-803): 119 µM | IC50 (MCF7): 89.6 µM | IC50 (PC-3): > 128 µM | IC50 [1]: > 128 µM

CC(C)(C)OC(=O)N1CCN(C(=S)SCc2cn(CCOc3ccc4ccc(=O)oc4c3)nn2)CC1
IC50 (MGC-803): 67 µM | IC50 (MCF7): 79.8 µM | IC50 (PC-3): > 128 µM | IC50 [1]: > 128 µM

Fc1ccc(Cn2cc(CSC(=S)N3CCNCC3)nn2)cc1
IC50 (MGC-803): 32.5 µM | IC50 (MCF7): 49.9 µM | IC50 (PC-3): > 128 µM | IC50 [1]: > 128 µM

O=C(OCc1ccccc1)N1CCN(C(=S)SCc2cn(Cc3ccccc3F)nn2)CC1
IC50 (MGC-803): 5.06 µM | IC50 (MCF7): 7.95 µM | IC50 (PC-3): 68.3 µM | IC50 [1]: 27 µM

Cc1ccc(-n2cc(CSC(=S)N3CCN(C(=O)OC(C)(C)C)CC3)nn2)cc1
IC50 (MGC-803): 48.3 µM | IC50 (MCF7): 74.2 µM | IC50 (PC-3): > 128 µM | IC50 [1]: 114 µM

O=C(OCc1ccccc1)N1CCN(C(=S)SCc2cn(Cc3ccc(Cl)c(Cl)c3)nn2)CC1
IC50 (MGC-803): 7.14 µM | IC50 (MCF7): 10.6 µM | IC50 (PC-3): > 128 µM | IC50 [1]: 29.4 µM

O=C(OCc1ccccc1)N1CCN(C(=S)SCc2cn(Cc3ccc(Cl)cc3)nn2)CC1
IC50 (MGC-803): 31.3 µM | IC50 (MCF7): 27.5 µM | IC50 (PC-3): > 128 µM | IC50 [1]: > 128 µM

COc1ccc(Cn2cc(CSC(=S)N3CCN(C(=O)OCc4ccccc4)CC3)nn2)cc1
IC50 (MGC-803): 23.8 µM | IC50 (MCF7): 30.5 µM | IC50 (PC-3): > 128 µM | IC50 [1]: 58.3 µM

Cc1ccc(Cn2cc(CSC(=S)N3CCN(C(=O)OC(C)(C)C)CC3)nn2)cc1
IC50 (MGC-803): 3.49 µM | IC50 (MCF7): 19.7 µM | IC50 (PC-3): 17.2 µM | IC50 [1]: 47.9 µM

O=C(OCc1ccccc1)N1CCN(C(=S)SCc2cn(Cc3ccc(F)cc3)nn2)CC1
IC50 (MGC-803): 17.6 µM | IC50 (MCF7): 10.3 µM | IC50 (PC-3): > 128 µM | IC50 [1]: 32 µM

CC(C)(C)OC(=O)N1CCN(C(=S)SCc2cn(Cc3ccc(F)cc3)nn2)CC1
IC50 (MGC-803): 1.93 µM | IC50 (MCF7): 3.34 µM | IC50 (PC-3): > 128 µM | IC50 [1]: 58.9 µM

Cc1cc(=O)oc2cc(OCCn3cc(CSC(=S)N4CCN(C(=O)OC(C)(C)C)CC4)nn3)ccc12
IC50 (MGC-803): 76.9 µM | IC50 (MCF7): 90.4 µM | IC50 (PC-3): > 128 µM | IC50 [1]: > 128 µM

CC(C)(C)OC(=O)N1CCN(C(=S)SCc2cn(Cc3ccccc3F)nn2)CC1
IC50 (MCF7): 5.67 µM | IC50 (PC-3): 11.6 µM | IC50 [1]: 2.44 µM

CC(C)(C)OC(=O)N1CCN(C(=S)SCc2cn(Cc3ccc(Cl)cc3)nn2)CC1
IC50 (MGC-803): 9.79 µM | IC50 (MCF7): 2.96 µM | IC50 (PC-3): > 128 µM | IC50 [1]: > 128 µM

COc1ccc(-n2cc(CSC(=S)N3CCN(C(=O)OC(C)(C)C)CC3)nn2)cc1
IC50 (MGC-803): 87.3 µM | IC50 (MCF7): 93 µM | IC50 (PC-3): > 128 µM | IC50 [1]: > 128 µM

From ChEMBL document CHEMBL2331191, “Design and synthesis of novel 1,2,3-triazole-dithiocarbamate hybrids as potential anticancer agents” (Eur J Med Chem, 2013)
